Data set [1] is described as follows: folding enthalpy; higher = less favourable; fluorescence melt of hairpins on a sequencing array, two-state fit. Conditions: sodium 0.088 M. Summed up:
(§1)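 Library hairpins on a sequenced MiSeq flow cell carried annealed Cy3 and quencher oligos, and their Cy3 fluorescence was imaged in 50 mM Na-HEPES pH 8.0 with 25 mM NaCl, in 2.5 °C steps up to 60 °C. Signals were normalised to Cy3 before quenching and to control constructs. Melting temperature and folding enthalpy were obtained from bootstrapped two-state fits, combined by inverse-variance weighting across four replicates, and the fitted temperatures were then raised by 9.35 °C to match UV melts.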

Data set [2] can be described thus: melting temperature; fluorescence melt of hairpins on a sequencing array, two-state fit, raised by 9.35 °C to match UV melts. Conditions: sodium 0.088 M. The essentials: as §1

As for GCCACGACGAAAGTCGGC (((..(((....)))))), the folding enthalpy in data set [1] is -10.2 kcal/mol. For the same sequence, the Tm in data set [2] was determined as 44.1 °C.
As for GCCACGCGAAAGCCCGGC (((..((....))..))), the folding enthalpy in data set [1] is -18.5 kcal/mol. Besides, in data set [2], the Tm worked out at 43.7 °C.
The like results for GCCACGCGAAAGCGACGC ((..(((....)))..)) were, in that order, -11.8 kcal/mol and 39.8 °C.
The like results for GCCACGCGAAAGCGCCGC ((..(((....)))..)) were, in that order, -8.83 kcal/mol and 29.1 °C.
The matching figures for GCCACGCGAAAGCGCTGC ((..(((....)))..)): -11 kcal/mol and 37.4 °C.
Turning to GCCACGCGAAAGCTTGGC ((((.((....)).)))), the folding enthalpy in data set [1] is -35.5 kcal/mol. For the same sequence, in data set [2], the Tm turned out to be 66 °C.
For the sequence GCCACGGGAAACCGCGGC (((.(((....))).))), in data set [1], the folding enthalpy was -44.5 kcal/mol. The Tm in data set [2] amounted to 59.1 °C.
Turning to GCCACGTCGAAAGACGGC (((..(((....)))))), the folding enthalpy in data set [1] was -10.8 kcal/mol. In addition, in data set [2], the Tm is 49.5 °C.
The matching figures for GCCACTCGAAAGAGCGGC (((.(((....))).))): -46.9 kcal/mol and 61.3 °C.
With GCCACTCGAAAGAGGGC (((.(((....)))))), the folding enthalpy in data set [1] is -24.3 kcal/mol. Moreover, the Tm in data set [2] is 54.7 °C.
The matching figures for GCCACTGGAAACGGTGGC (((((.(....).))))): -50.6 kcal/mol and 58.6 °C.
The matching figures for GCCAGAGGAAACTCTAGC ((.((((....)))).)): -17.3 kcal/mol and 34.1 °C.
Turning to GCCAGCGAAAGCTAGGGC ((((((....)))..))), the folding enthalpy in data set [1] is -31.6 kcal/mol. The Tm in data set [2] came out at 52.7 °C.
The like results for GCCAGCGGAAACGTTGGC ((((.((....)).)))) were, in that order, -38.9 kcal/mol and 59.4 °C.
The like results for GCCAGCTCGAAAGAGGGC (((..(((....)))))) were, in that order, -24.5 kcal/mol and 45 °C.
The matching figures for GCCAGGCGAAAGCCAAGC ((..(((....)))..)): -13.3 kcal/mol and 44.8 °C.
Regarding GCCAGGCGAAAGCCTAGC ((.((((....)))).)), the folding enthalpy in data set [1] was -15.7 kcal/mol. Moreover, in data set [2], the Tm was found to be 51.4 °C.
The matching figures for GCCAGGCGAAAGCCTTGC ((.((((....)))).)): -20 kcal/mol and 56.9 °C.
The like results for GCCAGGCGAAAGCGAGGC (((..((....))..))) were, in that order, -21.1 kcal/mol and 59.4 °C.
The matching figures for GCCAGGCGAAAGCGTCGC ((.(.((....)).).)): -8.31 kcal/mol and 40.7 °C.
GCCAGGGCGAAAGCCGGC (((..(((....)))))): the folding enthalpy in data set [1] was -17.1 kcal/mol. The Tm in data set [2] amounted to 63.3 °C.
The like results for GCCAGTGGAAACACTAGC ((.((((....)))).)) were, in that order, -21.9 kcal/mol and 39.9 °C.
Consider GCCATAGAAATATGGC ((((((....)))))), for which the folding enthalpy in data set [1] is -36.4 kcal/mol. Moreover, the Tm in data set [2] was 53.5 °C.
The matching figures for GCCATCCGAAAGGAGGC (((.(((....)))))): -22.8 kcal/mol and 57.6 °C.
The matching figures for GCCATCCGAAAGGAGGGC (((.(((....))).))): -44 kcal/mol and 67.2 °C.
The matching figures for GCCATCGAAAGATATGGC ((((((....)))..))): -32 kcal/mol and 46.6 °C.
For the sequence GCCATCGAAAGATGAGGC ((((((....)))..))), the folding enthalpy in data set [1] is -18.8 kcal/mol. For the same sequence, the Tm in data set [2] was determined as 46.3 °C.
The like results for GCCATCGAAAGATTAGGC ((((((....)))..))) were, in that order, -30.7 kcal/mol and 43.4 °C.
The matching figures for GCCATGAAAATGGC (((((....))))): -28.1 kcal/mol and 60.6 °C.
The matching figures for GCCATGCGAAAGCAAAGC ((..(((....)))..)): -11.5 kcal/mol and 32.2 °C.
Consider GCCATGCGAAAGCAGAGC ((..(((....)))..)), for which, in data set [1], the folding enthalpy was -17.9 kcal/mol. In addition, in data set [2], the Tm turned out to be 44.6 °C.
The like results for GCCATGCGAAAGCATAGC ((.((((....)))).)) were, in that order, -17 kcal/mol and 51.6 °C.
The matching figures for GCCATGCGAAAGCCAGGC (((..((....))..))): -21 kcal/mol and 55.4 °C.
The matching figures for GCCATGCGAAAGCCTGGC ((((.((....)).)))): -31.2 kcal/mol and 62.8 °C.
In the case of GCCATGCGAAAGCCTTGC ((.(.((....)).).)), the folding enthalpy in data set [1] was -10 kcal/mol. The Tm in data set [2] was 26.6 °C.
The like results for GCCATGCGAAAGCGTCGC ((.(.((....)).).)) were, in that order, -12.7 kcal/mol and 48 °C.
For the sequence GCCATGGCGAAAGCCGGC (((..(((....)))))), in data set [1], the folding enthalpy is -16.2 kcal/mol. Also, in data set [2], the Tm was 62 °C.

(Values after the array DNA melting data of Ke et al. (doi:10.1101/2024.01.08.574731).)
